Source: PMC11295983 (ESMO Open, 2024)
Read-outs that look alike come from different tables or passages of the source.

Key:
advanced solid tumors = test: Investigator-assessed tumor response per RECIST v1.1, FIGHT-101 part 3; assay type: in vivo, human
[1] = system: patients with advanced solid tumor malignancies; test: Safety and tolerability; assay type: in vivo, human
How it was run: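 Patients are ≥18 years with solid tumors that progressed after ≥1 prior line. They self-administer oral pemigatinib 9, 13.5 or 20 mg q.d. on 21-day cycles, continuous or intermittent, combined with chemotherapy, trastuzumab or anti-PD-1 antibody until progression or toxicity. Interruption and dose adjustment are allowed. AE frequency, duration and severity are summarized descriptively for patients receiving ≥1 dose.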

phosphorylated FGFR2α = phosphorylated FGFR2α (Homo sapiens, UniProt P21802); assay type: cell-based
How it was run: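 Patients take oral pemigatinib once daily on 21-day cycles, continuous or intermittent, with combination therapy (e.g. i.v. docetaxel 75 mg/m² q3w, i.v. pembrolizumab 200 mg q3w). Steady-state trough is cycle 1 day 14, 0-24 h. Values are mean (SE) inhibition.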

[2] = system: patients with advanced malignancies; conditions: monotherapy, parts 1 and 2; cited from earlier work
advanced malignancies = conditions: monotherapy, cited from earlier work
pFGFR2α = conditions: based on in vivo experiments; no reference given; cited from earlier work
[3] = both the 9-mg and 13.5-mg doses of pemigatinib

Sequence of phosphorylated FGFR2α (P21802 431-767 limits assumed): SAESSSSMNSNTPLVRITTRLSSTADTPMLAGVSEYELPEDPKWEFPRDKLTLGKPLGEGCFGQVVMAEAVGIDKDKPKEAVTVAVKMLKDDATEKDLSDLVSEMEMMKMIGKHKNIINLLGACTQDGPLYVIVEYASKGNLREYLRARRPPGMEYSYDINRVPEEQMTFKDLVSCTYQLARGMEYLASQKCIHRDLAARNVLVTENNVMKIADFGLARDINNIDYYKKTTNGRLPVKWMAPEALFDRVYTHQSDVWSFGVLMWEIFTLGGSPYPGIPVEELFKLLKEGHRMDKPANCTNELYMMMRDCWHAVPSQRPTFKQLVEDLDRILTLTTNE

## pemigatinib + pembrolizumab [Pemi/pembro]
Advanced solid tumors; Total (all pemigatinib doses)
  ORR (95% CI): 26.9%
Advanced solid tumors; pemigatinib 13.5 mg ID, urothelial tract/bladder cancer, FGFR3 p.S249C mutation
  DOR, individual responder: 50.3 months
[1]; Total (all pemigatinib doses)
  Alanine aminotransferase increased (TEAE): 8 (30.8) n (%)
  Alopecia (TEAE): 11 (42.3) n (%)
  Anemia (TEAE): 12 (46.2) n (%)
  Aspartate aminotransferase increased (TEAE): 8 (30.8) n (%)
  Decreased appetite (TEAE): 11 (42.3) n (%)
  Diarrhea (TEAE): 12 (46.2) n (%)
  Dose interruptions because of TEAEs, patients: 57.7%
  Dose reductions because of TEAEs, patients: 7.7%
  Dry eye (TEAE): 8 (30.8) n (%)
  Dry mouth (TEAE): 9 (34.6) n (%)
  Fatigue TEAE, patients: 26.9%
  Hyperphosphatemia (TEAE): 19 (73.1) n (%)
  Pemigatinib-related TEAEs, patients: 88.5%
  Stomatitis (TEAE): 9 (34.6) n (%)
  TEAEs related to the combination partner, patients: 69.2%
[1]; pemigatinib 13.5 mg CD
  Alopecia TEAE, patients: 55.6%
  Dry mouth TEAE, patients: 55.6%
  Hyperphosphatemia TEAE, patients: 55.6%
[1]; pemigatinib 13.5 mg ID
  Hyperphosphatemia TEAE, patients: 78.6%
Phosphorylated FGFR2α; [3]
  Inhibition of FGFR2α phosphorylation at trough of steady state: exceeded 50%

## pemigatinib + gemcitabine + cisplatin [Pemi/gem/cis]
Advanced solid tumors; Total (all pemigatinib doses)
  ORR (95% CI): 37.5%
Advanced solid tumors; pemigatinib 13.5 mg ID, anal cancer, no detectable FGF/FGFR alterations
  DOR, individual responder: 5.8 months
Advanced solid tumors; pemigatinib 13.5 mg ID, ovarian cancer, no detectable FGF/FGFR alterations
  DOR, individual responder: 6.6 months
[1]; Total (all pemigatinib doses)
  Alanine aminotransferase increased (TEAE): 4 (50.0) n (%)
  Alopecia TEAE, patients: 12.5%
  Anemia (TEAE): 8 (100.0) n (%)
  Aspartate aminotransferase increased (TEAE): 4 (50.0) n (%)
  Blood creatinine increased (TEAE): 5 (62.5) n (%)
  Constipation (TEAE): 5 (62.5) n (%)
  Dehydration (TEAE): 3 (37.5) n (%)
  Diarrhea (TEAE): 4 (50.0) n (%)
  Dizziness (TEAE): 3 (37.5) n (%)
  Dose interruptions because of TEAEs, patients: 87.5%
  Dose reductions because of TEAEs, patients: 12.5%
  Dry mouth (TEAE): 3 (37.5) n (%)
  Fatigue (TEAE): 5 (62.5) n (%)
  Hyperphosphatemia (TEAE): 4 (50.0) n (%)
  Hyperphosphatemia TEAE, patients: 50.0%
  Hypokalemia (TEAE): 3 (37.5) n (%)
  Hyponatremia (TEAE): 4 (50.0) n (%)
  Nausea (TEAE): 5 (62.5) n (%)
  Neutropenia (TEAE): 4 (50.0) n (%)
  Pemigatinib-related TEAEs, patients: 87.5%
  Stomatitis (TEAE): 3 (37.5) n (%)
  TEAEs related to the combination partner, patients: 100.0%
  Thrombocytopenia (TEAE): 5 (62.5) n (%)
  Vomiting (TEAE): 3 (37.5) n (%)
  White blood cell count decreased (TEAE): 4 (50.0) n (%)
[1]; pemigatinib 13.5 mg ID
  Anemia TEAE, patients: 100.0%
Phosphorylated FGFR2α; pemigatinib 13.5 mg ID
  Inhibition of FGFR2α phosphorylation at trough of steady state: 31%

## CCN1C(=O)N(c2c(F)c(OC)cc(OC)c2F)Cc2cnc3[nH]c(CN4CCOCC4)cc3c21 [pemigatinib]
[2]
  Alopecia, patients: 31.3%
  Diarrhea, patients: 32.0%
  Dose reductions, patients: 4.6%
  Dry mouth, patients: 38.3%
  Fatigue, patients: 39.1%
  Hyperphosphatemia, patients: 75.0%
  Patients who discontinued pemigatinib because of TEAEs: 10.2%
  Pemigatinib interruption used to manage TEAEs, patients: 51.6%
  Stomatitis, patients: 34.4%
Advanced malignancies; 128 patients in parts 1 or 2
  Patients with partial responses (PRs): 9.4%
Advanced malignancies; parts 1 or 2
  ORR among patients with FGFR mutations: 23.1%
  ORR among patients with FGFR rearrangements: 25.0%
pFGFR2α
  IC50: 22.6 nM

## pemigatinib + retifanlimab [Pemi/reti]
Advanced solid tumors; Total (all pemigatinib doses)
  ORR (95% CI): 11.1%
Advanced solid tumors; pemigatinib 13.5 mg CD, ovarian cancer, no detectable FGF/FGFR alterations
  DOR, individual responder: 4.2 months
Advanced solid tumors; pemigatinib 13.5 mg CD, urothelial cancer, FGF3/4/19 amplification
  DOR, individual responder: 8.3 months
[1]; Total (all pemigatinib doses)
  Alopecia (TEAE): 6 (33.3) n (%)
  Dehydration (TEAE): 8 (44.4) n (%)
  Diarrhea (TEAE): 7 (38.9) n (%)
  Dry mouth (TEAE): 9 (50.0) n (%)
  Fatigue (TEAE): 11 (61.1) n (%)
  Hyperphosphatemia (TEAE): 11 (61.1) n (%)
  Hyperphosphatemia TEAE, patients: 61.1%
  Hypomagnesemia (TEAE): 6 (33.3) n (%)
  Pemigatinib-related TEAEs, patients: 94.4%
  Stomatitis (TEAE): 12 (66.7) n (%)
  Stomatitis TEAE, patients: 66.7%
  TEAEs related to the combination partner, patients: 88.9%
[1]; pemigatinib 13.5 mg CD
  Stomatitis TEAE, patients: 77.8%

## pemigatinib + trastuzumab [Pemi/tras]
Advanced solid tumors; pemigatinib 13.5 mg ID
  ORR (95% CI): 0%
[1]; pemigatinib 13.5 mg ID
  Alopecia (TEAE): 5 (83.3) n (%)
  Alopecia TEAE, patients: 83.3%
  Anemia (TEAE): 2 (33.3) n (%)
  Constipation (TEAE): 2 (33.3) n (%)
  Cough (TEAE): 4 (66.7) n (%)
  Decreased appetite (TEAE): 3 (50.0) n (%)
  Diarrhea (TEAE): 3 (50.0) n (%)
  Dry eye (TEAE): 2 (33.3) n (%)
  Dry mouth (TEAE): 4 (66.7) n (%)
  Dyspepsia (TEAE): 2 (33.3) n (%)
  Dyspnea (TEAE): 2 (33.3) n (%)
  Epistaxis (TEAE): 2 (33.3) n (%)
  Fatigue (TEAE): 2 (33.3) n (%)
  Fatigue TEAE, patients: 33.3%
  Headache (TEAE): 2 (33.3) n (%)
  Hyperphosphatemia (TEAE): 5 (83.3) n (%)
  Hyperphosphatemia TEAE, patients: 83.3%
  Nausea (TEAE): 2 (33.3) n (%)
  Pemigatinib-related TEAEs, patients: 83.3%
  Pyrexia (TEAE): 2 (33.3) n (%)
  Sinusitis (TEAE): 3 (50.0) n (%)
  Stomatitis (TEAE): 2 (33.3) n (%)
  TEAEs related to the combination partner, patients: 50.0%
  Taste disorder (TEAE): 2 (33.3) n (%)
  Upper respiratory tract infection (TEAE): 2 (33.3) n (%)
Phosphorylated FGFR2α; [3]
  Inhibition of FGFR2α phosphorylation at trough of steady state: exceeded 50%

## pemigatinib + docetaxel [Pemi/doc]
Advanced solid tumors; pemigatinib 13.5 mg ID
  ORR (95% CI): 14.3%
Advanced solid tumors; urothelial tract/bladder cancer, FGF10 amplification
  DOR, individual responder: 12.5 months
[1]; pemigatinib 13.5 mg ID
  Alopecia (TEAE): 3 (42.9) n (%)
  Anemia (TEAE): 4 (57.1) n (%)
  Constipation (TEAE): 3 (42.9) n (%)
  Dehydration (TEAE): 5 (71.4) n (%)
  Diarrhea (TEAE): 6 (85.7) n (%)
  Diarrhea TEAE, patients: 85.7%
  Dose interruptions because of TEAEs, patients: 42.9%
  Dysgeusia (TEAE): 3 (42.9) n (%)
  Fatigue (TEAE): 6 (85.7) n (%)
  Fatigue TEAE, patients: 85.7%
  Hyperphosphatemia (TEAE): 6 (85.7) n (%)
  Hyperphosphatemia TEAE, patients: 85.7%
  Nausea (TEAE): 4 (57.1) n (%)
  Neutropenia (TEAE): 3 (42.9) n (%)
  Stomatitis TEAE, patients: 28.6%
  TEAEs related to the combination partner, patients: 71.4%
  Taste disorder (TEAE): 3 (42.9) n (%)
  Vomiting (TEAE): 3 (42.9) n (%)
  Weight decreased (TEAE): 3 (42.9) n (%)
Phosphorylated FGFR2α; [3]
  Inhibition of FGFR2α phosphorylation at trough of steady state: exceeded 50%
